The values that follow come from ChEMBL document CHEMBL4052591, “Evaluation of Jatrophane Esters from Euphorbia spp. as Modulators of Candida albicans Multidrug Transporters” (2017).

Molecules are shown by their SMILES. Active and inactive are the calls of the source. The rule behind the calls is not given here.

For test [1], the system named is Candida albicans. Nature of the test: Inhibition of Candida albicans MDR1 transporter expressed in Saccharomyces cerevisiae AD cells assessed as nile red dye accumulation at 70 uM after 30 mins by flow cytometric analysis relative to control. Format: cell-based. The method, boiled down: (§1)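 S. cerevisiae AD strains overexpressing CaCdr1p (AD-CDR1) or CaMdr1p (AD-MDR1) were grown at 30 °C from OD600 0.1 to 0.25. They were resuspended as a 5% suspension in YEPD:water 1:2. Nile Red (7 μM final) was given ± inhibitor (70 μM) for 30 min at 30 °C. Accumulation was read by flow cytometry on 10 000 cells. Means ± SD, three independent experiments.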

Test [2] has as its system Candida albicans. Nature of the test: Inhibition of Candida albicans CDR1 transporter expressed in Saccharomyces cerevisiae AD cells assessed as nile red accumulation at 70 uM after 30 mins by flow cytometric analysis relative to control. In kind it is cell-based. The essentials: as §1
In general terms: Flow cytometry measures light scatter and fluorescence of single cells or particles in a stream.

`C=C1[C@@H](OC(=O)c2ccccc2)[C@H]2[C@@H](O)[C@](C)(OC(C)=O)C[C@]2(O)C(=O)[C@@H](C)/C=C/C(C)(C)[C@H](OC(C)=O)[C@H](O)[C@H]1OC(=O)c1ccccc1`: the inhibition result in test [1] and in test [2] was “inactive” in each case.
`C=C1[C@@H](OC(=O)C(C)C)[C@H]2[C@@H](OC(=O)c3ccccc3)[C@](C)(OC(C)=O)C[C@]2(O)C(=O)[C@@H](C)/C=C/C(C)(C)[C@H](OC(C)=O)[C@H](OC(C)=O)[C@H]1OC(=O)C(C)C`: the inhibition entry in test [1] and in test [2] was “inactive” each time.
Regarding `C=C1[C@@H](OC(=O)C(C)C)[C@H]2[C@@H](OC(C)=O)[C@@H](C)C[C@]2(O)C(=O)[C@@H](C)/C=C/C(C)(C)[C@H](OC(C)=O)[C@H](OC(C)=O)[C@H]1OC(=O)c1ccccc1`, the inhibition result in test [1] and in test [2] was “inactive” each time.
In the case of `C=C1[C@@H](OC(C)=O)[C@H]2[C@@H](OC(C)=O)[C@](C)(OC(=O)c3cccnc3)C[C@]2(OC(C)=O)C(=O)[C@@H](C)/C=C/C(C)(C)[C@H](OC(=O)c2cccnc2)[C@H](OC(C)=O)[C@H]1OC(=O)C(C)C`, the inhibition result in test [1] and in test [2] was “inactive” each time.
Regarding `C=C1[C@@H](OC(=O)C(C)C)[C@H]2[C@@H](OC(C)=O)[C@](C)(OC(C)=O)C[C@]2(O)C(=O)[C@@H](C)/C=C/C(C)(C)[C@H](OC(C)=O)[C@H](OC(C)=O)[C@H]1OC(=O)c1ccccc1`, the inhibition entry in test [1] and in test [2] was “inactive” in each case.
In the case of `C=C1[C@@H](OC(C)=O)[C@H]2[C@@H](OC(=O)c3ccccc3)[C@@H](C)C[C@]2(O)[C@H](O)[C@H](C)/C=C/C(C)(C)C(=O)[C@H](O)[C@H]1OC(C)=O`, the inhibition result in test [1] and in test [2] was “inactive” each time.
For the compound `C=C1[C@@H](OC(=O)C(C)C)[C@H]2[C@@H](OC(=O)C(C)C)[C@](C)(OC(C)=O)C[C@]2(O)C(=O)[C@@H](C)/C=C/C(C)(C)[C@H](OC(C)=O)[C@H](OC(C)=O)[C@H]1OC(=O)c1ccccc1`, the inhibition result in test [1] and in test [2] was “inactive” each time.
Regarding `C=C1[C@@H](OC(C)=O)[C@H]2[C@@H](OC(=O)c3ccccc3)[C@@H](C)C[C@]2(O)[C@H](OC(C)=O)[C@H](C)/C=C/[C@@](C)(CO)C(=O)[C@H](O)[C@H]1OC(C)=O`, the inhibition result in test [1] and in test [2] was “inactive” each time.
In the case of `C=C1[C@@H](OC(C)=O)[C@H]2[C@@H](OC(=O)c3ccccc3)[C@@H](C)C[C@]2(O)[C@H](O)[C@H](C)/C=C/C(C)(C)C(=O)[C@H](OC(C)=O)[C@H]1OC(C)=O`, the inhibition result in test [1] and in test [2] was “inactive” each time.
For the compound `C=C1[C@@H](OC(C)=O)[C@H]2[C@@H](OC(C)=O)[C@](C)(OC(C)=O)C[C@]2(OC(C)=O)C(=O)[C@H](C)/C=C/C(C)(C)C(=O)[C@H](OC(=O)c2ccccc2)[C@H]1OC(C)=O`, the inhibition result in test [1] and in test [2] was “inactive” throughout.
Regarding `C=C1CCC2[C@@H](/C=C(\C)C(=O)[C@@]3(OC(C)=O)C[C@H](C)[C@H](OC(C)=O)[C@@H]3[C@H]1OC(C)=O)C2(C)C` (single isomer, unassigned), the inhibition result in test [1] and in test [2] was “inactive” each time.
Take `C=C1[C@@H](OC(=O)c2ccccc2)[C@H]2[C@@H](OC(C)=O)[C@](C)(O)C[C@]2(O)C(=O)[C@@H](C)/C=C/C(C)(C)[C@H](OC(C)=O)[C@H](OC(C)=O)[C@H]1OC(=O)c1cccnc1`: the inhibition entry in test [1] and in test [2] was “inactive” in each case.
Take `C=C1[C@@H](OC(C)=O)[C@H]2[C@@H](OC(C)=O)[C@](C)(OC(=O)c3cccnc3)C[C@]2(O)C(=O)[C@@H](C)/C=C/C(C)(C)[C@H](OC(=O)c2cccnc2)[C@H](OC(C)=O)[C@H]1OC(=O)c1ccccc1`: the inhibition result in test [1] and in test [2] was “inactive” each time.
In the case of `C=C1[C@@H](OC(=O)C(C)C)[C@H]2[C@@H](OC(C)=O)[C@](C)(O)C[C@]2(O)C(=O)[C@@H](C)/C=C/C(C)(C)[C@H](OC(C)=O)[C@H](OC(C)=O)[C@H]1OC(=O)c1ccccc1`, the inhibition result in test [1] and in test [2] was “inactive” in each case.
Regarding `CC(=O)O[C@H]1[C@@H](OC(C)=O)C(C)(C)/C=C/[C@@](C)(O)C(=O)[C@@]2(O)C[C@@](C)(OC(C)=O)[C@H](OC(C)=O)[C@@H]2[C@H]2OC(=O)CC[C@@]2(OC(=O)C(C)C)[C@@H]1OC(=O)C(C)C`, the inhibition result in test [1] and in test [2] was “inactive” throughout.
With `CC(=O)O[C@H]1[C@@H](OC(C)=O)C(C)(C)/C=C/[C@H](C)C(=O)[C@@]2(OC(C)=O)C[C@@](C)(OC(C)=O)[C@H](O)[C@@H]2[C@H]2OC(=O)CC[C@@]2(OC(C)=O)[C@@H]1OC(=O)C(C)C`, the inhibition entry in test [1] and in test [2] was “inactive” each time.
For the compound `C=C1[C@@H](OC(=O)C(C)C)[C@H]2[C@@H](O)[C@](C)(OC(C)=O)C[C@]2(O)C(=O)[C@@H](C)/C=C/C(C)(C)[C@H](OC(C)=O)[C@H](OC(C)=O)[C@H]1OC(=O)c1ccccc1`, the inhibition result in test [1] and in test [2] was “inactive” each time.
For the compound `C=C1[C@@H](OC(C)=O)[C@H]2[C@@H](OC(C)=O)[C@](C)(O)C[C@]2(OC(C)=O)C(=O)[C@H](C)/C=C/C(C)(C)C(=O)[C@H](OC(=O)/C(C)=C/C)[C@H]1OC(C)=O`, the inhibition result in test [1] and in test [2] was “inactive” throughout.
Turning to `C=C1[C@@H](OC(C)=O)[C@H]2[C@@H](OC(C)=O)[C@](C)(OC(C)=O)C[C@]2(OC(C)=O)C(=O)[C@H](C)/C=C/C(C)(C)C(=O)[C@H](OC(=O)/C(C)=C/C)[C@H]1OC(C)=O`, the inhibition result in test [1] and in test [2] was “inactive” throughout.
On to `C=C1[C@@H](OC(C)=O)[C@H]2[C@@H](OC(C)=O)[C@](C)(O)C[C@]2(OC(C)=O)C(=O)[C@H](C)/C=C/C(C)(C)C(=O)[C@H](OC(=O)c2ccccc2)[C@H]1OC(C)=O`, for which the inhibition entry in test [1] and in test [2] was “inactive” throughout.
Regarding `C=C1[C@@H](OC(=O)C(C)C)[C@H]2[C@@H](OC(C)=O)[C@](C)(OC(=O)c3cccnc3)C[C@]2(O)C(=O)[C@@H](C)/C=C/C(C)(C)[C@H](OC(=O)c2cccnc2)[C@H](OC(C)=O)[C@H]1OC(=O)c1ccccc1`, the inhibition result in test [1] and in test [2] was “inactive” throughout.
With `CC(=O)O[C@H]1[C@@H](OC(C)=O)C(C)(C)/C=C/[C@@](C)(O)C(=O)[C@@]2(OC(C)=O)C[C@@](C)(OC(C)=O)[C@H](OC(C)=O)[C@@H]2[C@H]2OC(=O)CC[C@@]2(OC(C)=O)[C@@H]1OC(=O)C(C)C`, the inhibition entry in test [1] and in test [2] was “inactive” throughout.
On to `C=C1[C@@H](OC(C)=O)[C@H]2[C@@H](OC(C)=O)[C@](C)(OC(=O)c3cccnc3)C[C@]2(OC(C)=O)C(=O)[C@@H](C)/C=C/C(C)(C)[C@H](OC(=O)c2cccnc2)[C@H](OC(C)=O)[C@H]1OC(=O)c1ccccc1`, for which the inhibition entry in test [1] and in test [2] was “inactive” in each case.
In the case of `C=C1[C@@H](OC(C)=O)[C@H]2[C@@H](OC(C)=O)[C@](C)(OC(C)=O)C[C@]2(OC(C)=O)C(=O)[C@H](C)/C=C/C(C)(C)C(=O)[C@H](OC(C)=O)[C@H]1OC(C)=O`, the inhibition entry in test [1] and in test [2] was “inactive” each time.
